Source: ChEMBL document CHEMBL4813926, “Auyuittuqamides A-D, Cyclic Decapeptides from Sesquicillium microsporum RKAG 186 Isolated from Frobisher Bay Sediment” (J Nat Prod, 2021)
Active and inactive are the calls of the source. The rule behind the calls is not given here. Where a SMILES comes first, the peptide text is derived from it. [ ]: non-standard residue; d: D form. NMeF = CN[C@@H](Cc1ccccc1)C(=O)O; NMeT = CN[C@H](C(=O)O)[C@@H](C)O; NMeV = CN[C@H](C(=O)O)C(C)C

Experiments:
[1] = tested on: Candida albicans; assay: Antifungal activity against Candida albicans ATCC 14035 up to 128 uM measured after 22 hrs by CLSI protocol based microbroth dilution assay; format: functional, organism-based; conditions: dose microM <=128, time 22.0 hrs
Procedure, shortened: (§1)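 96-well microbroth dilution run to CLSI standards. OD 600 nm read at time zero and at the end, after 22 h incubation at 37 °C, to give growth inhibition.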

[2] = tested on: Staphylococcus warneri; assay: Antimicrobial activity against Staphylococcus warneri ATCC 17917 up to 128 uM measured after 22 hrs by CLSI protocol based microbroth dilution assay; format: functional, organism-based; conditions: dose microM <=128, time 22.0 hrs; procedure, shortened: as §1
[3] = tested on: Enterococcus faecium; assay: Antimicrobial activity against vancomycin-resistant Enterococcus faecium EF379 up to 128 uM measured after 22 hrs by CLSI protocol based microbroth dilution assay; format: functional, organism-based; conditions: dose microM <=128, time 22.0 hrs
Procedure, shortened: (§2)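 CLSI broth microdilution in 96-well format. Growth inhibition was read as absorbance at 600 nm at time zero and after 22 h incubation at 37 °C.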

[4] = tested on: MCF7; assay: Cytotoxicity against ER positive human MCF7 cells assessed as reduction in cell viability measured after 24 hrs by Alamar blue assay; format: functional, cell-based; conditions: MCF7, 24 h
Procedure, shortened: (§3)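 Cells in 96-well culture plates, in triplicate. Viability taken 24 h after treatment with Alamar Blue redox dye. Fluorescence read at 560/12 nm excitation and 590 nm emission, at time zero and 4 h after dye addition.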

[5] = tested on: Pseudomonas aeruginosa; assay: Antimicrobial activity against Pseudomonas aeruginosa ATCC 14210 up to 128 uM measured after 22 hrs by CLSI protocol based microbroth dilution assay; format: functional, organism-based; conditions: dose microM <=128, time 22.0 hrs; procedure, shortened: as §1
[6] = Cytotoxicity against ER negative human HTB26 cells assessed as reduction in cell viability measured after 24 hrs by Alamar blue assay; format: functional, cell-based; conditions: HTB26, 24 h; procedure, shortened: as §3
[7] = tested on: Keratinocyte; assay: Cytotoxicity against human epidermal keratinocytes assessed as reduction in cell viability measured after 24 hrs by Alamar blue assay; format: cell-based; procedure, shortened: as §3
[8] = tested on: Staphylococcus aureus; assay: Antimicrobial activity against methicillin-resistant Staphylococcus aureus ATCC 33591 up to 128 uM measured after 22 hrs by CLSI protocol based microbroth dilution assay; format: functional, organism-based; conditions: dose microM <=128, time 22.0 hrs; procedure, shortened: as §2

SMILES | Activity [1] | Activity [2] | Activity [3] | IC50 [4] [µM] | Activity [5] | IC50 [6] [µM] | IC50 [7] [µM] | Activity [8]
CC[C@H](C)[C@@H]1NC(=O)CNC(=O)[C@H](Cc2ccccc2)N(C)C(=O)[C@H]([C@@H](C)CC)NC(=O)[C@H]([C@@H](C)O)N(C)C(=O)[C@H](CC(C)C)NC(=O)CNC(=O)[C@H](C(C)C)N(C)C(=O)[C@H](C(C)C)NC(=O)[C@H](CO)NC1=O (cyclo(GISV[NMeV]GL[NMeT]I[NMeF])) | inactive | inactive | inactive | > 10 | inactive | > 10 | > 10 | inactive
CC[C@H](C)[C@@H]1NC(=O)CNC(=O)[C@H](Cc2ccccc2)N(C)C(=O)[C@H]([C@@H](C)CC)NC(=O)[C@H]([C@@H](C)O)N(C)C(=O)[C@H](CC(C)C)NC(=O)CNC(=O)[C@H](C(C)C)N(C)C(=O)[C@H]([C@@H](C)CC)NC(=O)[C@H](CO)NC1=O (cyclo(GISI[NMeV]GL[NMeT]I[NMeF])) | inactive | inactive | inactive | > 10 | inactive | > 10 | > 10 | inactive
CC(C)C[C@@H]1NC(=O)CNC(=O)[C@H](C(C)C)N(C)C(=O)[C@H](C(C)C)NC(=O)[C@H](CO)NC(=O)[C@H](C(C)C)NC(=O)CNC(=O)[C@H](Cc2ccccc2)N(C)C(=O)[C@H](C(C)C)NC(=O)[C@H]([C@@H](C)O)N(C)C1=O (cyclo(GL[NMeT]V[NMeF]GVSV[NMeV])) | inactive | inactive | inactive | > 10 | inactive | > 10 | > 10 | inactive
CC[C@@H](C)[C@@H]1NC(=O)CNC(=O)[C@H](Cc2ccccc2)N(C)C(=O)[C@H](C(C)C)NC(=O)[C@H]([C@@H](C)O)N(C)C(=O)[C@H](CC(C)C)NC(=O)CNC(=O)[C@H](C(C)C)N(C)C(=O)[C@H](C(C)C)NC(=O)[C@H](CO)NC1=O | inactive | inactive | inactive | > 10 | inactive | > 10 | > 10 | inactive
